Measured values published in ChEMBL document CHEMBL5724801, “EUbOPEN Chemogenomics Library - Multiplex” (2024).
“And” between values parts separate entries of the source, which are not always exact repeats. Equal values may be shown once.

Tested on: HEK-293T
Experiment: Multiplex assay against HEK293T
Assay type: toxicity, cell-based
Conditions: human
Outline: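 Imaging took place on a CQ1 microscope at 37°C and 5% CO2 once compound had been added to live cells stained at seeding with Hoechst33342, BioTracker Green Microtubule Cytoskeleton Dye, MitoTracker Red and Annexin V Alexa Fluor 680. CellPathfinder machine-learning gating classed cells as Hoechst high-intensity objects or normal cells, classed normal cells as having healthy, pyknosed or fragmented nuclei, and classed pyknosed cells as mitotic or apoptotic. Tubulin, mitochondrial-mass and membrane-permeability phenotypes are per cents of the healthy-nucleus cells.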

[1] = 12 h, 1 µM, compound concentration 1 uM
[2] = 12 h, 10 µM, compound concentration 10 uM
[3] = 24 h, 1 µM, compound concentration 1 uM
[4] = 24 h, 10 µM, compound concentration 10 uM
[5] = 48 h, 1 µM, compound concentration 1 uM
[6] = 48 h, 10 µM, compound concentration 10 uM

Compound: COc1cc(OC2CCN(C(C)=O)CC2)ccc1C(=O)N1CCC(N2C(=O)OCc3ccccc32)CC1
- Population Apoptotic (%) [1]: 28% and 48%
- Population Fragmented Nuclei (%) [1]: 5%
- Population Healthy Nuclei (%) [1]: 83% and 76%
- Population Hoechst High Intensity Objects (%) [1]: 7%
- Population Membrane Permeable-Phenotype (%) [1]: 0%
- Population Mitochondria Different-Phenotype (%) [1]: 37% and 59%
- Population Mitotic Cells (%) [1]: 71% and 51%
- Population Normal (%) [1]: 92%
- Population Pyknosed Nuclei (%) [1]: 11% and 18%
- Population Tubulin-Different-Phenotype (%) [1]: 26% and 21%
- Total Cell Count [1]: 477 and 381
- Population Apoptotic (%) [2]: 40% and 67%
- Population Fragmented Nuclei (%) [2]: 9% and 4%
- Population Healthy Nuclei (%) [2]: 77% and 80%
- Population Hoechst High Intensity Objects (%) [2]: 8% and 6%
- Population Membrane Permeable-Phenotype (%) [2]: 0%
- Population Mitochondria Different-Phenotype (%) [2]: 57% and 77%
- Population Mitotic Cells (%) [2]: 60% and 32%
- Population Normal (%) [2]: 91% and 93%
- Population Pyknosed Nuclei (%) [2]: 13% and 14%
- Population Tubulin-Different-Phenotype (%) [2]: 47% and 40%
- Total Cell Count [2]: 436 and 316
- Population Apoptotic (%) [3]: 28% and 48%
- Population Fragmented Nuclei (%) [3]: 9% and 7%
- Population Healthy Nuclei (%) [3]: 78% and 80%
- Population Hoechst High Intensity Objects (%) [3]: 4% and 6%
- Population Membrane Permeable-Phenotype (%) [3]: 2% and 0%
- Population Mitochondria Different-Phenotype (%) [3]: 25% and 40%
- Population Mitotic Cells (%) [3]: 71% and 51%
- Population Normal (%) [3]: 95% and 93%
- Population Pyknosed Nuclei (%) [3]: 11% and 12%
- Population Tubulin-Different-Phenotype (%) [3]: 17% and 15%
- Total Cell Count [3]: 598 and 491
- Population Apoptotic (%) [4]: 31% and 49%
- Population Fragmented Nuclei (%) [4]: 8% and 7%
- Population Healthy Nuclei (%) [4]: 78%
- Population Hoechst High Intensity Objects (%) [4]: 3% and 4%
- Population Membrane Permeable-Phenotype (%) [4]: 0%
- Population Mitochondria Different-Phenotype (%) [4]: 44% and 58%
- Population Mitotic Cells (%) [4]: 68% and 50%
- Population Normal (%) [4]: 96% and 95%
- Population Pyknosed Nuclei (%) [4]: 13% and 14%
- Population Tubulin-Different-Phenotype (%) [4]: 36% and 29%
- Total Cell Count [4]: 523 and 393
- Population Apoptotic (%) [5]: 20% and 33%
- Population Fragmented Nuclei (%) [5]: 13% and 11%
- Population Healthy Nuclei (%) [5]: 78% and 80%
- Population Hoechst High Intensity Objects (%) [5]: 3% and 2%
- Population Membrane Permeable-Phenotype (%) [5]: 1%
- Population Mitochondria Different-Phenotype (%) [5]: 19% and 23%
- Population Mitotic Cells (%) [5]: 79% and 66%
- Population Normal (%) [5]: 96% and 97%
- Population Pyknosed Nuclei (%) [5]: 8% and 7%
- Population Tubulin-Different-Phenotype (%) [5]: 13% and 12%
- Total Cell Count [5]: 902 and 655
- Population Apoptotic (%) [6]: 36%
- Population Fragmented Nuclei (%) [6]: 13% and 12%
- Population Healthy Nuclei (%) [6]: 78% and 80%
- Population Hoechst High Intensity Objects (%) [6]: 4% and 3%
- Population Membrane Permeable-Phenotype (%) [6]: 0%
- Population Mitochondria Different-Phenotype (%) [6]: 30% and 39%
- Population Mitotic Cells (%) [6]: 63%
- Population Normal (%) [6]: 95% and 96%
- Population Pyknosed Nuclei (%) [6]: 8% and 7%
- Population Tubulin-Different-Phenotype (%) [6]: 21% and 16%
- Total Cell Count [6]: 813 and 625

Compound: Cc1c(C(=O)NCCCN(C)C)sc2ncnc(Nc3ccc(F)cc3OC(C)CF)c12 (stereo not drawn)
- Population Apoptotic (%) [1]: 8.15% and 7.44%
- Population Fragmented Nuclei (%) [1]: 1.52% and 6.08%
- Population Hoechst High Intensity Objects (%) [1]: 0%
- Population Membrane Permeable-Phenotype (%) [1]: 0.79% and 5.56%
- Population Mitochondria Different-Phenotype (%) [1]: 38.58% and 38.89%
- Population Mitotic Cells (%) [1]: 91.85% and 92.56%
- Population Normal (%) [1]: 100%
- Population Pyknosed Nuclei (%) [1]: 34.18% and 81.76%
- Total Cell Count [1]: 395 and 148
- Population Apoptotic (%) [2]: 12.67% and 12.38%
- Population Fragmented Nuclei (%) [2]: 1.93% and 0.83%
- Population Healthy Nuclei (%) [2]: 25.6% and 12.4%
- Population Hoechst High Intensity Objects (%) [2]: 0%
- Population Mitotic Cells (%) [2]: 87.33% and 87.62%
- Population Normal (%) [2]: 100%
- Population Pyknosed Nuclei (%) [2]: 72.46% and 86.78%
- Population Tubulin-Different-Phenotype (%) [2]: 81.13% and 53.33%
- Total Cell Count [2]: 207 and 121
- Population Apoptotic (%) [3]: 11.02% and 10.43%
- Population Fragmented Nuclei (%) [3]: 2.43% and 2.58%
- Population Hoechst High Intensity Objects (%) [3]: 0%
- Population Membrane Permeable-Phenotype (%) [3]: 0.68% and 2.78%
- Population Mitochondria Different-Phenotype (%) [3]: 18.96% and 11.11%
- Population Mitotic Cells (%) [3]: 88.98% and 89.57%
- Population Normal (%) [3]: 100%
- Population Tubulin-Different-Phenotype (%) [3]: 36.57% and 13.89%
- Population Apoptotic (%) [4]: 33.73% and 30.77%
- Population Fragmented Nuclei (%) [4]: 1.65% and 0%
- Population Healthy Nuclei (%) [4]: 29.75% and 17.27%
- Population Hoechst High Intensity Objects (%) [4]: 0%
- Population Membrane Permeable-Phenotype (%) [4]: 1.39% and 0%
- Population Mitochondria Different-Phenotype (%) [4]: 69.44% and 26.32%
- Population Mitotic Cells (%) [4]: 66.27% and 69.23%
- Population Normal (%) [4]: 100%
- Population Pyknosed Nuclei (%) [4]: 68.6% and 82.73%
- Population Tubulin-Different-Phenotype (%) [4]: 80.56% and 73.68%
- Total Cell Count [4]: 242 and 110
- Population Apoptotic (%) [5]: 9.92% and 23.86%
- Population Fragmented Nuclei (%) [5]: 3.85% and 2.43%
- Population Healthy Nuclei (%) [5]: 86.64% and 54.85%
- Population Hoechst High Intensity Objects (%) [5]: 0%
- Population Membrane Permeable-Phenotype (%) [5]: 6.37% and 1.77%
- Population Mitochondria Different-Phenotype (%) [5]: 17.27% and 49.56%
- Population Mitotic Cells (%) [5]: 90.08% and 76.14%
- Population Normal (%) [5]: 100%
- Population Apoptotic (%) [6]: 42.07% and 65.33%
- Population Fragmented Nuclei (%) [6]: 1.78% and 1.64%
- Population Healthy Nuclei (%) [6]: 46.62% and 36.89%
- Population Hoechst High Intensity Objects (%) [6]: 0.35% and 0.81%
- Population Membrane Permeable-Phenotype (%) [6]: 1.53% and 0%
- Population Mitochondria Different-Phenotype (%) [6]: 90.84% and 55.56%
- Population Mitotic Cells (%) [6]: 57.93% and 34.67%
- Population Normal (%) [6]: 99.65% and 99.19%
- Population Pyknosed Nuclei (%) [6]: 51.6% and 61.48%
- Population Tubulin-Different-Phenotype (%) [6]: 30.53% and 82.22%
- Total Cell Count [6]: 282 and 123

Compound: CC(C)(C)c1cc(NC(=O)Nc2ccc(-c3cn4c(n3)sc3cc(OCCN5CCOCC5)ccc34)cc2)no1 [QUIZARTINIB]
- Population Apoptotic (%) [1]: 27% and 34%
- Population Fragmented Nuclei (%) [1]: 5%
- Population Healthy Nuclei (%) [1]: 83% and 80%
- Population Hoechst High Intensity Objects (%) [1]: 10% and 6%
- Population Membrane Permeable-Phenotype (%) [1]: 0%
- Population Mitochondria Different-Phenotype (%) [1]: 40% and 58%
- Population Mitotic Cells (%) [1]: 72% and 65%
- Population Normal (%) [1]: 89% and 93%
- Population Pyknosed Nuclei (%) [1]: 11% and 14%
- Population Tubulin-Different-Phenotype (%) [1]: 35% and 26%
- Total Cell Count [1]: 377 and 345
- Population Apoptotic (%) [2]: 53% and 73%
- Population Fragmented Nuclei (%) [2]: 7%
- Population Healthy Nuclei (%) [2]: 71%
- Population Hoechst High Intensity Objects (%) [2]: 23% and 12%
- Population Membrane Permeable-Phenotype (%) [2]: 0%
- Population Mitochondria Different-Phenotype (%) [2]: 78% and 81%
- Population Mitotic Cells (%) [2]: 46% and 26%
- Population Normal (%) [2]: 76% and 87%
- Population Pyknosed Nuclei (%) [2]: 21%
- Population Tubulin-Different-Phenotype (%) [2]: 68% and 63%
- Total Cell Count [2]: 324 and 293
- Population Apoptotic (%) [3]: 41% and 38%
- Population Fragmented Nuclei (%) [3]: 7% and 5%
- Population Healthy Nuclei (%) [3]: 84%
- Population Hoechst High Intensity Objects (%) [3]: 6% and 4%
- Population Membrane Permeable-Phenotype (%) [3]: 0%
- Population Mitochondria Different-Phenotype (%) [3]: 26% and 40%
- Population Mitotic Cells (%) [3]: 58% and 61%
- Population Normal (%) [3]: 93% and 95%
- Population Pyknosed Nuclei (%) [3]: 7% and 10%
- Population Tubulin-Different-Phenotype (%) [3]: 21% and 17%
- Total Cell Count [3]: 491 and 440
- Population Apoptotic (%) [4]: 62% and 69%
- Population Fragmented Nuclei (%) [4]: 8% and 9%
- Population Healthy Nuclei (%) [4]: 79% and 78%
- Population Hoechst High Intensity Objects (%) [4]: 16% and 9%
- Population Membrane Permeable-Phenotype (%) [4]: 0%
- Population Mitochondria Different-Phenotype (%) [4]: 63% and 75%
- Population Mitotic Cells (%) [4]: 37% and 30%
- Population Normal (%) [4]: 83% and 90%
- Population Pyknosed Nuclei (%) [4]: 12% and 11%
- Population Tubulin-Different-Phenotype (%) [4]: 57% and 50%
- Total Cell Count [4]: 413 and 321
- Population Apoptotic (%) [5]: 21%
- Population Fragmented Nuclei (%) [5]: 12% and 10%
- Population Healthy Nuclei (%) [5]: 80% and 82%
- Population Hoechst High Intensity Objects (%) [5]: 3% and 2%
- Population Membrane Permeable-Phenotype (%) [5]: 2% and 0%
- Population Mitochondria Different-Phenotype (%) [5]: 11% and 24%
- Population Mitotic Cells (%) [5]: 78%
- Population Normal (%) [5]: 96% and 97%
- Population Pyknosed Nuclei (%) [5]: 6%
- Population Tubulin-Different-Phenotype (%) [5]: 15% and 18%
- Total Cell Count [5]: 851 and 566
- Population Apoptotic (%) [6]: 57% and 58%
- Population Fragmented Nuclei (%) [6]: 9% and 11%
- Population Healthy Nuclei (%) [6]: 77% and 73%
- Population Hoechst High Intensity Objects (%) [6]: 9% and 12%
- Population Membrane Permeable-Phenotype (%) [6]: 1% and 0%
- Population Mitochondria Different-Phenotype (%) [6]: 40% and 59%
- Population Mitotic Cells (%) [6]: 42% and 41%
- Population Normal (%) [6]: 90% and 87%
- Population Pyknosed Nuclei (%) [6]: 12% and 14%
- Population Tubulin-Different-Phenotype (%) [6]: 35% and 37%
- Total Cell Count [6]: 583 and 392
